Most compounds without a hit are left out; they make up all but 3% or so of the library.
Kir21 inh = inhibitors of mouse Kir2.1 inward-rectifier potassium channel | Inward rectifier potassium channel 2 (Mus musculus), P35561 | HEK293-Kir2.1, FluxOR thallium flux fluorescence; hits give low values | 310,000 tested, 0.85% active | B-score at 10 µM;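 active means fluorescence ratio B-score at or below minus 3 SD of library scores, with starting-brightness B-score within 2 SD, cut at about -4.2 in these data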;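 further: channel flux triggered by added potassium and thallium sulfate stimulus; B-score of peak minus minimum fluorescence over baseline after thallium stimulus; more negative B-score means stronger Kir2.1 block with less thallium influx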
Target sequence (P35561 whole entry, looked up): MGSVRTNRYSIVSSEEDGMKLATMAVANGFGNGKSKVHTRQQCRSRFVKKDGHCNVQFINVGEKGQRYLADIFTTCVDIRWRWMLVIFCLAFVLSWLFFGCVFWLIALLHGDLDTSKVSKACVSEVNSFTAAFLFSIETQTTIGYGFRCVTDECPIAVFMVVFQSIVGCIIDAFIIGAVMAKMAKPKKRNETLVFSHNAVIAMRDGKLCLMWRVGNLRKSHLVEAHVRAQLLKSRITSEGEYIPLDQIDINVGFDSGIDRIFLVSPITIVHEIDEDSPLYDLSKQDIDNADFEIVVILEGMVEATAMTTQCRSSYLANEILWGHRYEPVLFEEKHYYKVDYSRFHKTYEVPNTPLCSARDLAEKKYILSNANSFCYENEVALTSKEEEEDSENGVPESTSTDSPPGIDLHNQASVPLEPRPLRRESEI
TRPC4 agonist = activators of mouse TRPC4 channel, primary screen, Fluo4 calcium, HEK293 TRPC4beta/mu-opioid cells. Short transient receptor potential channel 4 (Mus musculus), Q9QUQ5. Fluo4 calcium fluorescence; hits give high values. B-score at 10 µM. 310,000 tested, 0.49% active. AID 2237, 2010;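 active means B-score above 5 SD of library B-scores, and initial fluorescence ratio not above library mean plus 5 SD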;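 further: positive B-score marks a calcium rise read as TRPC4 activation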
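Assay system: HEK293 stable line with TRPC4beta plus mu-opioid receptor. Times: dye 45 min RT, read 110 s. Measured by: kinetic Fluo4 calcium fluorescence. Measure: B score of integrated ratio. Controls: assay buffer as low control, maximal DAMGO as high control.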
TRPC4 potent = positive allosteric modulators of TRPC4, primary screen, cell-based, mouse TRPC4beta, HEK293 mu-opioid, Fluo-4 calcium. DAMGO EC20, Fluo-4 Ca2+ flux; hits give high values. B-score at 10 µM. 310,000 tested, 0.42% active;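 active means B-score of calcium response area above 5 SD of library B-scores, with initial fluorescence ratio within 5 SD of library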
TRPC6 activator = mouse TRPC6 channel activators, primary screen, cell-based, HEK293, membrane potential dye; B-score at 10 µM; HEK293-TRPC6 membrane potential dye fluorescence; hits give high values; 310,000 tested, 0.13% active; Short transient receptor potential channel 6 (Mus musculus), Q61143;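 active means B-score of the integrated fluorescence ratio above library mean plus 3 SD, and starting fluorescence ratio within library mean plus 5 SD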;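 further: higher score means more depolarization so channel activation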
TRPC6 inhibitor = mouse TRPC6 channel inhibitors, primary screen, cell-based, HEK293, membrane potential dye | ACh-evoked depolarization; hits give low values | B-score at 10 µM | 310,000 tested, 1.1% active | AID 2553, 2010;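 active means B-score under library mean minus 3 SD, initial fluorescence not abnormally high, positive integrated signal ratio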;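 further: B-score derived from integrated fluorescence ratio over the kinetic read; more negative B-score means stronger inhibition of depolarization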
TRPC4 inh = inhibitors of mouse TRPC4 channel, primary screen, Fluo4 calcium, HEK293 TRPC4beta/mu-opioid cells | Short transient receptor potential channel 4 (Mus musculus), Q9QUQ5 | B-score at 10 µM | 300,000 tested, 0.39% active | DAMGO-evoked Fluo4 calcium flux; hits give low values;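 active means B-score over 3 SD under the library average, no early fluorescence shift, positive overall ratio signal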
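Assay system – HEK293 line stably carrying TRPC4beta and mu-opioid receptor · Doses – single dose · Detection – Fluo4 calcium-dye fluorescence, kinetic read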
HEK293 TRPC6 ctr = parental HEK293 membrane potential modulation, confirmation, counter-screen for TRPC6 modulator project, cell-based. shares compounds with TRPC6 inhibitor. membrane potential dye fluorescence. membrane potential signal change, % at 10 µM. 2,400 tested, 51% active. AID 488924, 2010;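 active means membrane potential signal moves up or down beyond 5 SD from buffer-only wells, on both duplicate plates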
HEK293 MPD ctr 2 = second check of TRPC6 modulator effects in parental HEK293 cells; shares compounds with TRPC6 inhibitor; inhibition, % at 10 µM; membrane potential dye fluorescence; after compound, maximal acetylcholine stimulation; 2,400 tested, 14% active;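 active means membrane potential signal drops by more than 5 SD from the mean control signal, in both duplicate plates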
TRPC4 ctr mod = TRPC4 modulation by TRPC6 hit compounds, confirmation, selectivity assay for TRPC6 modulator project, cell-based, HEK293 TRPC4/mu-opioid, membrane potential dye, mouse | shares compounds with TRPC6 inhibitor | membrane potential fluorescence | percent change from control (negative = decrease, positive = increase), % at 10 µM | 2,400 tested, 69% active;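 active means membrane potential signal moved up or down beyond 5 SD of buffer control wells, in both duplicate plates, actives on both sides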
TRPC4 ctr inh 2 = second selectivity test of TRPC6 modulators against mouse TRPC4 | inhibition, % at 10 µM | 2,400 tested, 55% active | shares compounds with TRPC6 inhibitor | HEK293 TRPC4/mu-opioid, membrane potential dye fluorescence; stimulated with maximal-effect DAMGO;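 active means drop in membrane potential signal beyond 5 SD of the control wells in both duplicate plates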;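 further: TRPC4 counter screen for TRPC6 hits run under conditions tuned for TRPC6 not TRPC4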
TRPC6 inh conf = mouse TRPC6 channel inhibitors, confirmation, HEK293 cells, membrane potential dye, duplicate; shares compounds with TRPC6 inhibitor; ACh-evoked depolarization; inhibition, % at 10 µM; 3,300 tested, 43% active; AID 488960, 2010;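 active means fluorescence ratio falls more than 5 SD below the full-stimulation control mean, in both duplicate runs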;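 further: integrated fluorescence ratio of peak minus minimum over baseline after agonist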
TRPC6 act conf = mouse TRPC6 channel activators, confirmation, HEK293 cells, membrane potential dye, duplicate; shares compounds with TRPC6 inhibitor; HEK293-TRPC6 membrane potential dye fluorescence, FDSS; activation, % at 10 µM; 2,800 tested, 11% active; AID 488961, 2010;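 active means ratio signal rise beyond 5 SD above unstimulated control wells' mean, seen in both duplicate runs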
Of the large screens only hits and unclear results are named; the others gave an inactive call (follow-up assays come after a bar, where shown).

O=C(Nc1nc(=S)ss1)c1ccc(Cl)cc1Cl	TRPC6 inhibitor -7.1 | HEK293 TRPC6 ctr inactive | HEK293 MPD ctr 2 inactive | TRPC4 ctr mod inactive | TRPC4 ctr inh 2 inactive | TRPC6 inh conf inactive | TRPC6 act conf inactive
Cc1ccccc1NC(=O)CNc1ccc(Cl)c(C(F)(F)F)c1	none
CCNC(=S)N(Cc1cc2cc(C)c(C)cc2[nH]c1=O)C1CCCC1	none
COC(=O)/C(C#N)=C/c1c[nH]c2ccccc12	none
CN1C(=S)N(c2cccnc2)C(=O)/C1=C\c1ccc(N(C)C)cc1	TRPC6 activator 13 | HEK293 TRPC6 ctr 356% | HEK293 MPD ctr 2 inactive | TRPC4 ctr mod 108% | TRPC4 ctr inh 2 inactive | TRPC6 inh conf inactive | TRPC6 act conf 106%
CCCCNCC(O)(c1ccc(Cl)cc1)c1ccc(Cl)cc1	TRPC6 inhibitor -5.02 | HEK293 TRPC6 ctr 120.5% | HEK293 MPD ctr 2 inactive | TRPC4 ctr mod 26.5% | TRPC4 ctr inh 2 47.0% | TRPC6 inh conf inactive
COc1ccc(-c2cc3nc(C)cc(-c4ccc(OC)cc4)n3n2)cc1	none
CC1CCN(Cc2c(C(=O)N/N=C/c3cc(Cl)ccc3O)nnn2-c2nonc2N)CC1	TRPC6 inhibitor -5.5 | HEK293 TRPC6 ctr inactive | HEK293 MPD ctr 2 inactive | TRPC4 ctr mod inactive | TRPC4 ctr inh 2 inactive | TRPC6 inh conf inactive | TRPC6 act conf inactive
NCCc1ccc(O)c(O)c1	TRPC6 inhibitor -5.3 | HEK293 TRPC6 ctr inactive | HEK293 MPD ctr 2 inactive | TRPC4 ctr mod inactive | TRPC4 ctr inh 2 inactive | TRPC6 inh conf inactive | TRPC6 act conf inactive
CCN(CC)CCOC(=O)c1ccc(NC(=O)C2(c3ccccc3)CCCC2)cc1	TRPC6 inhibitor -5.21 | HEK293 TRPC6 ctr 125.0% | HEK293 MPD ctr 2 inactive | TRPC4 ctr mod 15.5% | TRPC4 ctr inh 2 58.0% | TRPC6 inh conf inactive
Cc1cccn2c(=O)c3cc(C#N)c(=N)n(Cc4ccncc4)c3nc12	TRPC6 inhibitor -5.7 | HEK293 TRPC6 ctr -168% | HEK293 MPD ctr 2 inactive | TRPC4 ctr mod -30% | TRPC4 ctr inh 2 inactive | TRPC6 inh conf inactive | TRPC6 act conf inactive
Cc1cc(S(=O)(=O)N2CCN(C(=O)c3ccco3)CC2)ccc1F	none
O=C(CN(Cc1ccccc1Cl)S(=O)(=O)c1ccc(Cl)cc1)N/N=C/c1ccc(C(=O)O)cc1	none

Screening results as filed in PubChem.
